Measured values gathered from unrelated publications.
Compare with care: the assays were run in different laboratories.
Medium: plasma
Route: intravenous

SMILES | test system | setting | Vd
NCCOCC(=O)N1CCC[C@H](C(=O)NCc2nc(-c3ccc(C(F)(F)F)cc3)cs2)C1 | male Sprague-Dawley rat | 1 mg/kg | 3.2 L/kg
Cc1cc(S(=O)(=O)N[C@H]2CC[C@H](CN3CCN(c4ccc(C5CCC(=O)NC5=O)c(Cl)c4)CC3)CC2)ccc1Nc1ncc(C(F)(F)F)c(N2CCC[C@](C)(O)C2)n1 (stereo partly shown) | rat | 2 mg/kg | 3 L/kg
[2H]c1cc(C)c(NC(=O)c2cnc(Nc3cc(N4CCC(O)CC4)nc(C)n3)s2)c(Cl)c1 | male Sprague-Dawley rat | 1 mg/kg | 4.8 L/kg
COCC(=O)N1CCC[C@H](C(=O)NCc2nc(-c3ccccc3)cs2)C1 | male Sprague-Dawley rat | 1 mg/kg | 0.18 L/kg
Cn1c(=O)c2[nH]cnc2n(C)c1=O | male Sprague-Dawley rat | 22.5 mg/kg | 1.52 L/kg
Cc1nc(Nc2ncc(C(=O)Nc3c(C)cccc3Cl)s2)cc(N2CC[C@H](O)C2)n1 | male Sprague-Dawley rat | 1 mg/kg | 0.9 L/kg
Cc1cc(S(=O)(=O)N[C@H]2CC[C@H](CN3CCN(c4cccc(NC5CCC(=O)NC5=O)c4)CC3)CC2)ccc1Nc1ncc(C(F)(F)F)c(N2CCC[C@](C)(O)C2)n1 (stereo partly shown) | rat | 2 mg/kg | 10 L/kg
COc1ccc(N(Cc2csc(-c3ccccc3)n2)C(=O)CCCCCC(=O)NO)cc1 | female Sprague-Dawley rat | 5 mg/kg | 441 L/kg
C[C@H]1CN(c2ccc(C3CCC(=O)NC3=O)cc2F)CCN1CC12CCC(NS(=O)(=O)c3ccc(Nc4ncc(C(F)(F)F)c(N5CCC[C@](C)(O)C5)n4)c(F)c3)(CC1)CO2 (stereo partly shown) | rat | 2 mg/kg | 4 L/kg
CCONC(=O)N1CCC[C@H](C(=O)NCc2nc(-c3ccc(C#N)cc3)cs2)C1 | male Sprague-Dawley rat | 1 mg/kg | 0.45 L/kg
C[C@H]1Oc2cc(cnc2N)-c2c(nn(C)c2C#N)CN(C)C(=O)c2ccc(F)cc21 | Sprague-Dawley rat | 1 mg/kg, single dose | 2 L/kg
C[C@]1(O)CCCN(c2nc(Nc3ccc(S(=O)(=O)N[C@@H]4CCN(CC5CCN(c6ccc(C7CCC(=O)NC7=O)cc6F)CC5)C[C@H]4F)cc3F)ncc2C(F)(F)F)C1 (stereo partly shown) | rat | 2 mg/kg | 5 L/kg
Cc1nc(Nc2ncc(C(=O)Nc3c(C)cccc3Cl)s2)cc(N2CCN(CCO)CC2)n1 | male Sprague-Dawley rat | 1 mg/kg, single dose | 2.4 L/kg
Cc1cc(S(=O)(=O)N[C@H]2CC[C@H](N3CCN(CC4CCN(c5cccc6c5n(C)c(=O)n6C5CCC(=O)NC5=O)CC4)CC3)CC2)ccc1Nc1ncc(C(F)(F)F)c(N2CCC[C@](C)(O)C2)n1 (stereo partly shown) | rat | 2 mg/kg | 10 L/kg
CC(C)(N)COCC(=O)N1CCC[C@H](C(=O)NCc2nc(-c3ccc(C(F)(F)F)cc3)cs2)C1 | male Sprague-Dawley rat | 1 mg/kg | 4.3 L/kg
Cc1nc(Nc2ncc(C(=O)Nc3c(C)cccc3Cl)s2)cc(N2CC[C@H](N)C2)n1 | male Sprague-Dawley rat | 1 mg/kg | 16.4 L/kg
